Rows were chosen to be rich in hits. Some 2.8% of all compounds tested hit in one or more screens of this group.
NPY Y2 blocker: NPY-Y2 (human) receptor antagonism; AID 793; NPY-Y2 expressing cells, antagonist mode; actives 0.99% (n = 140,000); inhibition, % at 2.7 µM;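 further: 0% = vehicle with agonist challenge and 100% = reference antagonist with challenge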
Rad51 HR inh: Rad51 (human) homologous recombination inhibition. Q06609. hRad51 DNA strand exchange, fluorescence dequenching. inhibition, % at 10 µM. actives 0.085% (n = 200,000). AID 1385;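 active means inhibition above 40% at the single screening dose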;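 further: 0% = DMSO control wells and 100% = blanks with heterologous ssDNA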
Target sequence (Q06609 whole entry, looked up): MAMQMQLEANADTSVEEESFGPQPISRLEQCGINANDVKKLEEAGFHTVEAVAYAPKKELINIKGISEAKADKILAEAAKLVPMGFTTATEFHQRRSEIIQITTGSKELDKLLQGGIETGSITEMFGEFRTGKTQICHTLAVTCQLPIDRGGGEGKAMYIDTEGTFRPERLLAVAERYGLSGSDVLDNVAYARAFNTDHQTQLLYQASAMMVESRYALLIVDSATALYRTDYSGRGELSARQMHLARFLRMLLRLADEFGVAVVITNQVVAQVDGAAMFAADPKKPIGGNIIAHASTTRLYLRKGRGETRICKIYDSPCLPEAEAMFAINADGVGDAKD
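Material: Human Rad51 nucleoprotein filaments preassembled on unlabelled ssDNA | Also added: Labelled 47-mer dsDNA for strand exchange | Dosing: Single dose, 10 µM final compound | Schedule: 30-min compound preincubation and 15-min exchange, both room temperature | Technique: Fluorescence dequenching at 485/520 nm | Measure: Percent inhibition relative to plate controls and blanks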
NPY Y1 blocker: antagonists of human neuropeptide Y receptor Y1; P25929; HEK293-CNG Y1 cells, membrane potential fluorescence; NPY at EC95, then isoproterenol; inhibition, % at 3.6 µM; actives 1% (n = 200,000);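 active means inhibition above the campaign mean inhibition of all tested compounds plus 3 SD, cut at about 20% in these data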;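 further: 0% = DMSO wells given NPY plus isoproterenol and 100% = isoproterenol alone without NPY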
Target sequence (P25929 whole entry, looked up): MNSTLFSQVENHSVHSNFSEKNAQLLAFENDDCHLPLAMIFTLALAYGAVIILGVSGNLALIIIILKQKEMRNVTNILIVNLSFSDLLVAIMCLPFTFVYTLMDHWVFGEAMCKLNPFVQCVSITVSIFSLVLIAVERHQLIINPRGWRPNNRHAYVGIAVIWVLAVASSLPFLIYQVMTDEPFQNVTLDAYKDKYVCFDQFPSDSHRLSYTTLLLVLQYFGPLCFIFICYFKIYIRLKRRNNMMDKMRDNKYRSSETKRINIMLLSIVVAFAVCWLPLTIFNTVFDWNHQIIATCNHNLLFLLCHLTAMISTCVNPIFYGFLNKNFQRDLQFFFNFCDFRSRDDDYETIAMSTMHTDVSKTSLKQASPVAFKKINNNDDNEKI
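Material: Y1- and CNG-channel-expressing HEK293 cells / Probe or stimulus: NPY 25 nM then isoproterenol 1 µM plus Ro 20-1724 25 µM / Doses: 3.6 µM single dose, DMSO 0.4% / Schedule: compound incubation 1 h at room temperature, readout 45 min post-stimulation / Signal: membrane potential fluorescence / Benchmarks: isoproterenol-only wells as full block versus NPY-plus-isoproterenol wells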
NPY-Y2 PAM-ag: human NPY-Y2 potentiation or agonism, primary screen; P49146; AID 1359; actives 0.45% (n = 220,000); activation, % at 3.6 µM; cells expressing NPY-Y2, potentiator/agonist read-out; in the data active means activation above about 27%;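 further: cells stimulated with NPY near EC25 plus isoproterenol at EC100; 0% = vehicle plus submaximal agonist and 100% = vehicle plus saturating agonist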
NPY1 pot ag: potentiators or agonists of human neuropeptide Y receptor Y1; P25929; NPY-Y1 expressing cells, potentiator/agonist activation; activation, % at 3.6 µM; actives 0.37% (n = 220,000); in the data active means activation above about 33%, passing the limit was not always enough;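 further: cells stimulated with NPY at EC10 then isoproterenol at EC100; 0% = low agonist plus stimulus and 100% = saturating agonist plus stimulus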
Measles CPE: protection of cells from measles virus. actives 1.5% (n = 140,000). AID 841. Measles virus-infected cells, CPE protection, absorbance. protection (pct of control), % at 4 µM; in the data active means protection mostly above about 24%, no sharp cut-off; inactive means mostly below about 26%
NPY-Y1 ant conf: confirmation of human neuropeptide Y receptor Y1 antagonists | shares compounds with NPY Y1 blocker | actives 21% (n = 1,200) | inhibition, % at 3.6 µM | HEK293-CNG NPY-Y1, membrane potential fluorescence, cAMP; NPY challenge against isoproterenol-raised cAMP; in the data active means inhibition above about 20%;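 further: 0% = vehicle with agonist plus stimulus and 100% = stimulus alone without agonist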
NPY-Y2 antag ct: counter-screen for NPY-Y1 antagonists: human NPY-Y2 antagonism. shares compounds with NPY Y1 blocker. AID 1255. HEK293 NPY-Y2 CNG membrane potential fluorescence; cells given NPY, then isoproterenol. actives 28% (n = 1,200). inhibition, % at 3.6 µM;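 further: 0% = DMSO with agonist challenge and 100% = reference antagonist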
* marks the source's active call; other numbers are inactive results; nt = no result shown; ! = a repeat was not active. Unless noted, no stated cut-off is given here; in the data, active means inhibition above about 17%; inactive means the rest.

SMILES	NPY Y2 blocker	Rad51 HR inh	NPY Y1 blocker	NPY-Y2 PAM-ag	NPY1 pot ag	Measles CPE	NPY-Y1 ant conf	NPY-Y2 antag ct
COc1ccc(C2Nc3ccccc3C(=O)N2Cc2ccccc2)cc1COc1ccccn1 (centres undefined)	14.5	-2.6	35.8*	-17.4	-4.5	6.7	4.4	6.1
COc1ccc(C(=O)/C(C#N)=N/Nc2cccc([N+](=O)[O-])c2)cc1	nt	-23.8	26.4*	-4.9	-15.1	nt	29.5*	16.6
Cc1cc(C(=O)Cn2nc(C(=O)O)c3ccccc3c2=O)c(C)n1-c1ccc(F)cc1	12.8	nt	21.6*	-22.9	-38.9	30.4	14.2	12.0
S=c1[nH]cnc2scc(-c3ccc(Cl)cc3)c12	nt	4.3	nt	-6.5	8.3	nt	nt	nt
CC(C)CCOC(=O)C[N+](C)(C)CCOC1CC2CCC1(C)C2(C)C (centres undefined)	nt	7.6	9.9	-18.4	-41.2	nt	nt	nt
COc1ccccc1N1CCN(C(=O)C2c3ccccc3Oc3ccccc32)CC1	14.3	3.8	22.8*	4.4	1.8	1.9	7.2	12.1
CC(=O)CSc1nnc(-c2ccc3c(c2)OCO3)o1	6.7	0.2	20.6*	-21.1	-30.8	15.3	7.3	5.5
Cc1ccc(NC(=O)C2C3/C=C\CCCCC32)cc1C (centres undefined)	3.8	5.7	4.5	-19.5	-3.0	-0.1	nt	nt
O=C(Cc1ccccc1)Nc1ccccc1N1CCN(c2ccccc2)CC1	14.2	-4.1	22.4*	10.0	10.3	2.6	8.4	9.0
O=c1c2ccccc2nc(-c2ccccc2)n1CCN1CCOCC1	-1.2	4.3	0.1	18.9	2.9	6.5	nt	nt
Cc1c(C(=O)N2CCOCC2)[nH]c2c1C(=O)CC(c1ccccc1Cl)C2 (centres undefined)	5.0	-2.5	23.5*	-12.1	-12.5	9.1	3.2	17.8*
COn1c(SCc2ccccc2)nc2ccccc2c1=O	7.4	5.6	6.2	-3.3	-14.7	14.0	nt	nt
CCCCNCc1cc(Cl)c(OCCC)c(OCC)c1	1.3	-4.5	5.0	0.2	-18.2	5.7	nt	nt
O=C(O)CCSc1nnc(-c2ccc3c(c2)OCO3)o1	14.3	2.1	12.3	-33.2	-43.9	11.7	nt	nt
CN1CCN(C(=O)Nc2cccc(-c3ccccc3)c2)CC1	nt	-3.2	nt	16.2	-1.3	nt	nt	nt
CCOc1ccc(N=C(NN)c2ccc3ccccc3n2)cc1	11.3	0.0	23.6*	-19.6	-39.7	2.4	3.5	7.6
Cc1ccc(-c2nc(CCN3C(=O)c4ccccc4C3=O)cs2)cc1	4.3	-9.9	25.1*	-25.0	-32.7	4.6	3.2	5.0
CSc1nccc(-c2c(-c3ccc(Cl)cc3)noc2C)n1	nt	-4.8	nt	-21.3	-17.2	nt	nt	nt
CCCCN(C)C(=O)c1nc2ccccn2c1CN1CCN(C/C=C/c2ccccc2)CC1	nt	nt	25.7*	-15.4	-2.2	nt	17.8	10.4
O=C(O)c1ccc(N(c2ccccc2)c2ccccc2)cc1	13.6	-2.1	26.8*	-36.6	-39.9	18.3	21.2*	15.9
Cc1cc(C)c2c(N)c(C(=O)NN3CC(=O)N(c4ccccc4)CC3=O)sc2n1	nt	1.4	nt	-2.1	18.5	nt	nt	nt
N#Cc1c(N)nc2c(c1-c1ccc(F)cc1)c(=O)nc1sccn12	nt	3.0	46.7*	2.3	2.1	nt	-0.7	3.9
COC(=O)C1=C(C(=O)OC)[C@@H]2N(C)c3ccccc3[C@@]23C[C@@H](C(=O)OC)N(C(=O)c2cc(C)oc2C)C3=N1	nt	-0.2	nt	nt	nt	nt	nt	nt
O=C(Cn1c(C(=O)N2CCN(C3CCCCC3)CC2)cc2sccc21)c1ccccc1	14.6	-11.5	22.5*	-35.6	-34.7	4.3	10.0	8.2
O=C1c2cccc3cccc(c23)C(=O)N1c1cccnc1	9.5	7.5	1.4	2.0	-8.1	2.4	nt	nt
SMILES	NPY Y2 blocker	Rad51 HR inh	NPY Y1 blocker	NPY-Y2 PAM-ag	NPY1 pot ag	Measles CPE	NPY-Y1 ant conf	NPY-Y2 antag ct
COc1ccc(C(=O)Nc2ccc(Cl)cc2C(=O)NCc2ccco2)cc1OC	15.8	-0.1	24.5*	-155.6	-160.0	25.5	24.7*	24.0*
CC(=O)COc1ccc2c(-c3cccc([N+](=O)[O-])c3)cc(=O)oc2c1	nt	0.1	3.7	-14.1	-7.7	nt	nt	nt
CCCCC(=O)Nc1ccccc1N1CCN(c2ccccc2)CC1	nt	-13.5	23.5*	-20.3	-19.7	nt	19.6	29.6*
O=C(c1cc(C2CC2)on1)N1CCN(c2ccccc2)CC1	3.1	2.2	-6.5	-6.7	3.2	10.3	nt	nt
COC(=O)CNC(=O)c1c(-c2ccccc2Cl)noc1C	-2.3	12.7	-2.4	22.0	13.0	4.8	nt	nt
Cc1ccc(CNCCC2=CCCCC2)cc1	5.0	-3.5	4.1	7.3	-3.6	15.4	nt	nt
CCOC(=O)CN(C(=O)CSc1nnc(CNc2ccc(F)cc2)n1C)c1ccccc1	0.0	6.7	2.8	2.3	-18.2	7.8	nt	nt
Cc1nn(-c2ccccc2)c2nc(N)c(C#N)c(-c3ccc(F)cc3)c12	4.1	3.8	22.8*	-18.5	-28.9	26.0	4.1	16.1
CCN(CCCNC(=O)c1cn(CC)c2ccc(S(=O)(=O)N(C)C)cc2c1=O)c1cccc(C)c1	13.5	-6.0	35.2*	-18.5	-17.7	4.4	56.7*	72.2*
CCn1c(SCC(=O)Nc2ccccc2OC)nc(O)cc1=O	nt	-11.9	nt	-12.1	12.6	nt	nt	nt
O=C(COC(=O)CCC(=O)c1ccc(Cl)cc1)NCc1ccco1	nt	-3.5	22.1*	-23.5	-23.7	nt	5.2	3.6
COc1ccc(-c2[nH]nc3c2C(c2ccoc2)C(C#N)=C(N)O3)cc1 (centres undefined)	2.9	3.2	-1.7	-4.7	-7.0	2.9	nt	nt
COc1ccc(Br)cc1CNC(=O)CCc1nc(-c2ccc(C)cc2)no1	14.4	-9.5	21.4*	-16.3	-0.1	3.9	7.2	8.1
O=C(NCc1cccnc1)/C(=C/c1ccc(-c2ccc(Cl)cc2)o1)S(=O)(=O)c1ccccc1	13.4	-4.1	24.7*	-29.4	-35.2	-0.1	9.4	21.9*
CC(Sc1c[nH]c2ccccc12)C(=O)O (centres undefined)	10.0	1.9	27.5*	-16.5	-42.0	2.1	5.1	4.0
COc1cccc(-c2csc(N3CCN(CC(=O)NNC(=O)c4ccco4)CC3)n2)c1	nt	-8.2	1.8	0.1	11.2	nt	nt	nt
CCN(CC)CCNCc1cc(Cl)ccc1OCc1ccccc1F	nt	-4.9	24.2*	4.5	-21.5	nt	11.5	14.2
